In ChEMBL document CHEMBL4828701, “An Integrated Strategy for the Detection, Dereplication, and Identification of DNA-Binding Biomolecules from Complex Natural Product Mixtures” (J Nat Prod, 2021):
Active and inactive are the calls of the source. The calls are words filed in the database; no cut-off is given here.

Columns and labels:
MDA-MB-231 = test: Antiproliferative activity against human MDA-MB-231 assessed as cell growth inhibition after 48 hrs by SRB assay; format: functional; details: for CC50: read-out: LC50 (the source's name)
Procedure, shortened: (§1)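 MDA-MB-231 and MDA-MB-453 cells in modified IMEM with 5% FBS and 30 μg/mL gentamicin, 37 °C, 5% CO2, used within 4 months of thaw. After overnight adherence, cells had 48 h compound treatment (DMSO 0.5% v/v final). Growth was read by SRB assay, with GI50 from nonlinear regression as the mean of 3 or 4 experiments ±SEM.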

MDA-MB-453 = test: Antiproliferative activity against human MDA-MB-453 assessed as cell growth inhibition after 48 hrs by SRB assay; format: functional; procedure, shortened: as §1
HCC1937 = test: Antiproliferative activity against human HCC1937 assessed as cell growth inhibition after 48 hrs by SRB assay; format: functional
Procedure, shortened: (§2)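 HCC1937, HCC70 and SJCRH30 cells in RPMI-1640 with 10% FBS and 50 μg/mL gentamicin, 37 °C, 5% CO2, used within 4 months of thaw. Plated cells adhered overnight before 48 h compound exposure (DMSO 0.5% v/v final). Read-out was SRB, with GI50 by nonlinear regression from 3 or 4 experiments ±SEM.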

HCC70 = test: Antiproliferative activity against human HCC70 assessed as cell growth inhibition after 48 hrs by SRB assay; format: functional; details: for CC50: read-out: LC50 (the source's name); procedure, shortened: as §2
HCC1806 = test: Antiproliferative activity against human HCC1806 assessed as cell growth inhibition after 48 hrs by SRB assay; format: functional; details: for CC50: read-out: LC50 (the source's name)
Procedure, shortened: (§3)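 A-673 and HCC1806 cells in RPMI-1640 with 5% FBS, 37 °C, 5% CO2, used within 4 months of thaw. Cells were plated and left overnight, then exposed to compounds in DMSO (0.5% v/v final) for 48 h. SRB staining followed, with GI50 fitted by nonlinear regression, as the mean of 3 or 4 experiments ±SEM.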

SJRH30 = test: Antiproliferative activity against human SJRH30 assessed as cell growth inhibition after 48 hrs by SRB assay; format: functional; procedure, shortened: as §2
A673 = test: Antiproliferative activity against human A673 assessed as cell growth inhibition after 48 hrs by SRB assay; format: functional; details: for CC50: read-out: LC50 (the source's name); procedure, shortened: as §3
[1] = Aqueous solubility of the compound; details: buffer
Salmon testes DNA [2] = test: Binding affinity to salmon DNA groove measured after 30 mins by UV based spectroscopic method; format: nucleic-acid assay; details: Salmo salar
Procedure, shortened: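 Compounds (typically 5–50 μg) in 200 μL water/MeOH were added to 400 μL salmon sperm DNA stock (1 mg/mL in 10 mM Tris, 1 mM EDTA, pH 8.0, 15% glycerol) and incubated 30 min at room temperature. Samples were ultrafiltered (100 kDa, 5000g, 10 °C), and filtrate peak areas (UV 254 nm, LC-PDA-MS/MS) were compared with no-DNA buffer controls.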

Salmon testes DNA [3] = test: Covalent binding affinity to salmon DNA measured after 30 mins by UV based spectroscopic method; format: nucleic-acid assay; details: Salmo salar
Procedure, shortened: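 After 30 min room-temperature incubation with salmon sperm DNA in TE/15% glycerol buffer and 100 kDa ultrafiltration, retained complexes were washed with 30% MeOH (3× 5000g, 10 °C). Ligands were then released with 95% MeOH/1% formic acid for 20 min, refiltered, dried, taken up in MeOH, and analysed by LC-PDA-MS/MS against no-DNA controls.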

**Q.** For `COc1cc2c(cc1O)[C@@H](Cc1ccc(O)c(Oc3ccc(C[C@@H]4c5cc(OC)c(OC)cc5CCN4C)cc3)c1)N(C)CC2` [DARUISOLINE], which GI50 (MDA-MB-231) is on record?
**A.** 13 µM

**Q.** And the TGI (MDA-MB-231)?
**A.** 19 µM

**Q.** And the CC50 (MDA-MB-231)?
**A.** 30 µM

**Q.** And the GI50 (MDA-MB-453)?
**A.** 9 µM

**Q.** What about the TGI (MDA-MB-453) of the same compound?
**A.** 14 µM

**Q.** And the GI50 (HCC1937)?
**A.** 6.9 µM

**Q.** What about the TGI (HCC1937) of the same compound?
**A.** 11 µM

**Q.** What about the GI50 (HCC70) of the same compound?
**A.** 8.8 µM

**Q.** And the TGI (HCC70)?
**A.** 13 µM

**Q.** What about the CC50 (HCC70) of the same compound?
**A.** 19 µM

**Q.** And the GI50 (HCC1806)?
**A.** 17 µM

**Q.** What about the TGI (HCC1806) of the same compound?
**A.** 27 µM

**Q.** What about the CC50 (HCC1806) of the same compound?
**A.** 41 µM

**Q.** What about the GI50 (SJRH30) of the same compound?
**A.** 3.7 µM

**Q.** And the TGI (SJRH30)?
**A.** 6 µM

**Q.** What about the GI50 (A673) of the same compound?
**A.** 9.2 µM

**Q.** And the TGI (A673)?
**A.** 13 µM

**Q.** What about the CC50 (A673) of the same compound?
**A.** 19 µM

**Q.** With `COc1ccc2cc1Oc1ccc(cc1)C[C@H]1c3cc(c(OC)cc3CCN1C)Oc1c(OC)c(OC)cc3c1[C@H](C2)N(C)CC3` [FANCHININ] as the compound, how does the GI50 (MDA-MB-231) read?
**A.** 5 µM

**Q.** What about the TGI (MDA-MB-231) of the same compound?
**A.** 7.4 µM

**Q.** And the CC50 (MDA-MB-231)?
**A.** 12 µM

**Q.** And the GI50 (MDA-MB-453)?
**A.** 3.3 µM

**Q.** What about the TGI (MDA-MB-453) of the same compound?
**A.** 4.8 µM

**Q.** What about the GI50 (HCC1937) of the same compound?
**A.** 4.2 µM

**Q.** What about the TGI (HCC1937) of the same compound?
**A.** 10 µM

**Q.** What about the GI50 (HCC70) of the same compound?
**A.** 3.4 µM

**Q.** And the TGI (HCC70)?
**A.** 5.9 µM

**Q.** And the CC50 (HCC70)?
**A.** 11 µM

**Q.** What about the GI50 (HCC1806) of the same compound?
**A.** 5.1 µM

**Q.** And the TGI (HCC1806)?
**A.** 8.5 µM

**Q.** What about the CC50 (HCC1806) of the same compound?
**A.** 15 µM

**Q.** What about the GI50 (SJRH30) of the same compound?
**A.** 3 µM

**Q.** What about the TGI (SJRH30) of the same compound?
**A.** 4.3 µM

**Q.** What about the GI50 (A673) of the same compound?
**A.** 4 µM

**Q.** And the TGI (A673)?
**A.** 6 µM

**Q.** What about the CC50 (A673) of the same compound?
**A.** 8.9 µM

**Q.** Which solubility [1] does the source give for `CN(C)CCN(Cc1cccs1)c1ccccn1` [METHAPYRILENE] here?
**A.** Insoluble

**Q.** Which solubility [1] does the source give for `Cc1c2ccncc2c(C)c2c1[nH]c1ccccc12` [ELLIPTECINE] here?
**A.** Insoluble

**Q.** Which results are given for `COc1ccc2cc1Oc1ccc(cc1)C[C@H]1c3c(cc4c(c3Oc3cc5c(cc3OC)CCN(C)[C@@H]5C2)OCO4)CCN1C` [CEPHARANTHINE]?
**A.** GI50 (MDA-MB-231): 5.3 µM; TGI (MDA-MB-231): 7.7 µM; CC50 (MDA-MB-231): 12 µM; GI50 (MDA-MB-453): 5.5 µM; TGI (MDA-MB-453): 7.8 µM; GI50 (HCC1937): 6 µM; TGI (HCC1937): 14 µM; GI50 (HCC70): 5.8 µM; TGI (HCC70): 9.6 µM; CC50 (HCC70): 17 µM; GI50 (HCC1806): 7.2 µM; TGI (HCC1806): 12 µM; CC50 (HCC1806): 19 µM; GI50 (SJRH30): 3.8 µM; TGI (SJRH30): 5.7 µM; GI50 (A673): 4.5 µM; TGI (A673): 5.8 µM; CC50 (A673): 7.5 µM

**Q.** Which solubility [1] does the source give for `Nc1c2ccccc2nc2ccccc12` [AMINACRINE] here?
**A.** Insoluble

**Q.** Which solubility [1] does the source give for `NC[C@@H]1O[C@H](O[C@H]2[C@@H](O)[C@H](O[C@@H]3[C@@H](O)[C@H](N)C[C@H](N)[C@H]3O[C@H]3O[C@H](CN)[C@@H](O)[C@H](O)[C@H]3N)O[C@@H]2CO)[C@H](N)[C@@H](O)[C@@H]1O` [FRAMYCETIN] here?
**A.** Soluble

**Q.** What about the Activity (Salmon testes DNA [2]) of the same compound?
**A.** Active

**Q.** Which results are given for `O=NN(CCCl)C(=O)NCCCl` [CARMUSTINE]?
**A.** Activity (Salmon testes DNA [3]): Active; solubility [1]: Insoluble

**Q.** What does the source list for `N[C@@H](Cc1ccc(N(CCCl)CCCl)cc1)C(=O)O` [MELPHALAN]?
**A.** Activity (Salmon testes DNA [3]): Active; solubility [1]: Insoluble
